{"source": "ChEMBL document CHEMBL4130377", "about": "(Eur J Med Chem, 2017)", "key": {"[1]": {"test_system": "Mus musculus", "assay": "Anorectic activity in overnight fasted ICR mouse assessed as reduction in cumulative food intake at 1000 nmol/kg, ip measured up to 8 hrs post dose"}, "[2]": {"target": "Glucagon receptor (Homo sapiens, UniProt P47871)", "sequence (P47871 whole entry)": "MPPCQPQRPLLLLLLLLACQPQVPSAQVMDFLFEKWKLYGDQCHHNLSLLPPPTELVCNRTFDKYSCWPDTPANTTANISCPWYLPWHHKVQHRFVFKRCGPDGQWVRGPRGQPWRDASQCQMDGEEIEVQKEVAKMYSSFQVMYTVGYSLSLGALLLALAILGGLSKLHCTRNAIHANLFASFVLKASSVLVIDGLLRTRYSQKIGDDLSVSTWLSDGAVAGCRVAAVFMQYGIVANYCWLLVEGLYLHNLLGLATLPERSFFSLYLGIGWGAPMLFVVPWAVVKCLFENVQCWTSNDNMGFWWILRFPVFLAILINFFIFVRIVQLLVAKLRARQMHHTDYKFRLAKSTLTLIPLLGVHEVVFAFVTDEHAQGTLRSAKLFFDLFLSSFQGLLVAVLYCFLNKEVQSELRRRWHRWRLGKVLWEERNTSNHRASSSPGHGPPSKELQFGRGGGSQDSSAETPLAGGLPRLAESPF", "assay": "Agonist activity at human GCGR expressed in HEK293 cells assessed as increase in cAMP accumulation after 20 mins by HTRF assay", "type": "functional, cell-based"}, "[3]": {"test_system": "Mus musculus", "assay": "Body weight lowering effect in ICR mouse assessed as cumulative changes in body weight at 1000 nmol/kg, ip administered every other day for 2 weeks", "type": "functional, organism-based"}, "[4]": {"test_system": "Mus musculus", "assay": "Anorectic activity in overnight fasted ICR mouse assessed as reduction in cumulative food intake at 1000 nmol/kg, ip measured at 2 hrs post dose", "type": "functional, organism-based", "procedure,_shortened": "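Male ICR mice, 9 weeks old, […], then given a single i.p. dose of 1000 nmol/kg in 0.9% saline; saline-injected controls. Mice were returned to home cages with preweighed food, which was reweighed at 0.5, 1, 2, 4, 8 and 24 h. Readout is cumulative food intake, n=6-8 per group.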"}, "[5]": {"test_system": "Mus musculus", "assay": "Antiobesity activity in diet-induced obese C57Bl/6 mouse model assessed as serum adiponectin level at 3.48 mg/kg, ip administered every other day for 30 days by ELISA (reference value: 8.9 +/- 0.38 ug/ml)", "type": "functional, organism-based", "procedure,_shortened": "(§1)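 Male C57Bl/6 mice were fed high-fat diet (60% kcal fat) for 12 weeks; DIO mice were ~38 g at 20 weeks. Dosing was i.p. (10 mL/kg in 0.9% saline) every other day at 9 am for 30 days, with saline controls and low-fat-diet lean mice for reference. Insulin, leptin and adiponectin were measured at study end. n=6-8 per group, means ± SD.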"}, "[6]": {"test_system": "Mus musculus", "assay": "Antiobesity activity in diet-induced obese C57Bl/6 mouse model assessed as plasma cholesterol level at 3.48 mg/kg, ip administered every other day for 30 days (reference value: 4.33 +/- […])", "type": "functional, organism-based"}, "[7]": {"test_system": "Mus musculus", "assay": "Antiobesity activity in diet-induced obese C57Bl/6 mouse model assessed as serum leptin level at 3.48 mg/kg, ip administered every other day for 30 days by ELISA (reference value: 1.9 +/- 0.07 ng/ml)", "type": "functional, organism-based", "procedure,_shortened": "as §1"}, "[8]": {"test_system": "Mus musculus", "assay": "Antiobesity activity in diet-induced obese C57Bl/6 mouse model assessed as plasma insulin level at 3.48 mg/kg, ip administered every other day for 30 days by ELISA (reference value: 13.33 +/- […])", "type": "functional, organism-based"}, "[9]": {"test_system": "Mus musculus", "assay": "Anorectic activity in overnight fasted ICR mouse assessed as reduction in cumulative food intake at 1000 nmol/kg, ip measured at <2 hrs post dose", "type": "functional, organism-based"}, "[10]": {"test_system": "Mus musculus", "assay": "Antiobesity activity in diet-induced obese C57Bl/6 mouse model assessed as plasma triglyceride level at 3.48 mg/kg, ip administered every other day for 30 days (reference value: 0.84 +/- […])", "type": "functional, organism-based"}}, "note": "Activity calls are given as the source filed them. The rule behind the calls is not given here.", "data": [{"compound": "CC[C@H](C)[C@H](NC(=O)[C@H](Cc1ccccc1)NC(=O)[C@H](CCC(=O)O)NC(=O)[C@H](CCCCN)NC(=O)[C@H](C)NC(=O)[C@H](C)NC(=O)[C@H](CCC(N)=O)NC(=O)CNC(=O)[C@H](CCC(=O)O)NC(=O)[C@H](CC(C)C)NC(=O)[C@H](Cc1ccc(O)cc1)NC(=O)[C@H](CO)NC(=O)[C@H](CO)NC(=O)[C@@H](NC(=O)[C@H](CC(=O)O)NC(=O)[C@H](CO)NC(=O)[C@@H](NC(=O)[C@H](Cc1ccccc1)NC(=O)[C@@H](NC(=O)CNC(=O)[C@H](CCC(=O)O)NC(=O)[C@H](C)NC(=O)[C@@H](N)Cc1c[nH]cn1)[C@@H](C)O)[C@@H](C)O)C(C)C)C(=O)N[C@@H](C)C(=O)N[C@@H](Cc1c[nH]c2ccccc12)C(=O)N[C@@H](CC(C)C)C(=O)N[C@H](C(=O)N[C@@H](CCCCN)C(=O)NCC(=O)N[C@@H](CCCN=C(N)N)C(=O)NCC(=O)O)C(C)C", "values": [{"measurement": "Activity", "setting": "[1]", "result": "Active"}, {"measurement": "EC50", "setting": "[2]", "result": "Not Active"}, {"measurement": "Activity", "setting": "[3]", "result": "inactive"}]}, {"compound": "GLUCAGON", "values": [{"measurement": "Activity", "setting": "[4]", "result": "inactive"}, {"measurement": "Activity", "setting": "[5]", "result": 12.2, "unit": "µg/mL"}, {"measurement": "Activity", "setting": "[6]", "result": 5.08, "unit": "mmol/L"}, {"measurement": "Activity", "setting": "[7]", "result": 1.79, "unit": "ng/mL"}, {"measurement": "Activity", "setting": "[8]", "result": 8.41, "unit": "ng/mL"}, {"measurement": "Activity", "setting": "[9]", "result": "Active"}, {"measurement": "Activity", "setting": "[10]", "result": 1.19, "unit": "mmol/L"}, {"measurement": "Activity", "setting": "[3]", "result": "inactive"}]}]}
